Active and inactive are the calls of the source. The rule behind the calls is not given here.
Columns and labels:
Escherichia coli = assay: Antibacterial activity against Escherichia coli at 0.12 mg after 24 hrs by paper disk assay; format: functional, organism-based
Procedure, shortened: (§1)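 Paper disk diffusion: 6 mm diameter disks loaded with 0.12 mg test substance, placed on plates seeded with the test organism and incubated 24 h at 28 °C; activity scored as diameter of growth-inhibition zone (mm).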

Bacillus subtilis = assay: Antibacterial activity against Bacillus subtilis at 0.12 mg after 24 hrs by paper disk assay; format: functional; procedure, shortened: as §1
Candida albicans = assay: Antifungal activity against Candida albicans at 0.12 mg after 24 hrs by paper disk assay; format: functional, organism-based; procedure, shortened: as §1
[1] = test system: Trichophyton mentagrophytes; assay: Antifungal activity against Trichophyton mentagrophytes at 0.12 mg after 24 hrs by paper disk assay; format: functional; conditions: for zone of inhibition at 120 µg/disc: read-out: IZ; procedure, shortened: as §1
Amorphotheca resinae = assay: Antifungal activity against Cladosporium resinae at 0.12 mg after 24 hrs by paper disk assay; format: functional; conditions: for zone of inhibition at 120 µg/disc: read-out: IZ; procedure, shortened: as §1

Row | SMILES | inhibition zone (IZ) (Escherichia coli) | inhibition zone (IZ) (Bacillus subtilis) | inhibition zone (IZ) (Candida albicans) | inhibition zone (IZ) [1] | inhibition zone (IZ) (Amorphotheca resinae) | zone of inhibition at 120 µg/disc (Bacillus subtilis; read-out: IZ) [mm] | zone of inhibition at 120 µg/disc [1] [mm] | zone of inhibition at 120 µg/disc (Amorphotheca resinae) [mm]
1 | C=CCCCCCCCCC[C@@H](O)[C@H](C)NC(C)=O | inactive | inactive | inactive | inactive | inactive |  |  | 
2 | CCCCCCCC/C=C\C[C@@H](O)[C@H](C)N | Active | Active | Active | Active | Active |  |  | 
3 | C=CCCCCCCCCC[C@@H](OC(C)=O)[C@H](C)NC(C)=O [DIACETYL HALAMINOL A] | inactive |  | inactive | inactive | inactive | 7 |  | 
4 | C=CCCCCCCCCC[C@@H](O)[C@H](C)N [HALAMINOL A] | Active | Active | Active |  |  |  | 10 | 10
5 | C=CCCCCCCC[C@@H](O)[C@H](C)N [HALAMINOL B] | Active | Active | Active |  |  |  | 10 | 10
